Screening results deposited in PubChem by several laboratories.
D1 allo mod – D1 dopamine receptor (human) allosteric modulation. P21728. HEK293 D1, CRE-luciferase, dopamine EC30 potentiation; actives deviate in either direction. B-score at 10 µM. 58,000 compounds, 5.9% hits. AID 641;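 active = luminescence count or its row- and column-corrected plate score outside the 99.7% band of the plate's sample wells, on either side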
S1P3 ag – activates the human S1P3 receptor; Q99500; S1P3 NFAT-BLA reporter cells, agonism, FRET ratio; relative to 1 µM S1P, basal subtracted; activation, % at 4.5 µM; 60,000 compounds, 0.1% hits; AID 373;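 active = activation above the screen-wide mean plus 3 SD, cut at about 4.5% in these data, passing the limit was not always enough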
Target sequence (Q99500 whole entry, looked up): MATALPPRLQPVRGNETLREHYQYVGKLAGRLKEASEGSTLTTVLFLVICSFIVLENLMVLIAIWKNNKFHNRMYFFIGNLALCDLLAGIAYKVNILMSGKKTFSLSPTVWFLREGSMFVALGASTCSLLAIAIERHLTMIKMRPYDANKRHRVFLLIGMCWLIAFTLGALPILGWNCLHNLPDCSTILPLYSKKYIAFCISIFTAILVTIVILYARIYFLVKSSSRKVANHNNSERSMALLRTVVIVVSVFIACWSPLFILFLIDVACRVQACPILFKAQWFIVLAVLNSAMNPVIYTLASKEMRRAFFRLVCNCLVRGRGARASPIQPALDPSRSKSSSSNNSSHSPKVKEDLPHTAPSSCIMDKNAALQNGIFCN
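Benchmarks: high control 1 µM S1P / System: stable CHO line with human S1P3, Gα16, NFAT-BLA reporter / Dosing: single compound concentration, 4.5 µM final / Timing: 4 h compound at 37 °C, 2 h substrate at RT / Measured by: FRET β-lactamase substrate fluorescence, excitation 405 nm, 460/535 nm emission ratio, background-subtracted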
M1 antag – blocks the rat M1 muscarinic receptor response to acetylcholine | CHO-M1 cells, Fluo-4 calcium, ACh EC80 antagonist mode; active compounds read low | B-score at 10 µM | 64,000 compounds, 3.4% hits | AID 628;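 active = calcium fluorescence response, raw or row-and-column corrected B-score, differing from the plate sample mean either way at a set confidence level, mostly lower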
S1P1 ag-PAM – S1P1 (human) agonism or agonism potentiation; P21453; S1P1 CRE-bla cells, forskolin, beta-lactamase FRET, potentiator mode; S1P1 agonist co-added at EC20, 2 nM; 100% = saturating reference agonist, 0% = basal; activation, % at 9.5 µM; 56,000 compounds, 0.57% hits;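 active = activation above a cutoff set at the mean activation of all tested compounds plus 3 SD, cut at about 54% in these data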;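 note: forskolin at 4 µM as EC80 and the EC20 agonist is SEW2871; 100% = SEW2871 at its EC100 plus forskolin at EC80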
M1 agonist – activates the M1 muscarinic receptor; CHO-M1 cells, Fluo-4 calcium fluorescence, agonist mode; active compounds read high; AID 626; 64,000 compounds, 3% hits; B-score at 10 µM;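 active = fluorescence rise, raw or as B-score row- and column-corrected plate score, outside the 99.7% band of its plate's samples, either direction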
* hit, by the source's call. This is a sample that favours compounds with a hit; in the whole collection about 11% have one here.

CC(Oc1ccc(Cl)cc1Cl)C(=O)Nc1ccc(N2CCN(C)CC2)cc1 (stereo not given) was read as D1 allo mod -4.82*, S1P3 ag -0.3, M1 antag -2.13 and M1 agonist 1.28.
Screening Nc1ccc(-c2nc3ccccc3[nH]2)cc1 returned D1 allo mod -3.52*, S1P3 ag -0.2, M1 antag 0.341, S1P1 ag-PAM -18.2 and M1 agonist 0.496.
`COc1ccc(Br)cc1C(=O)Nc1cccc(NC(=O)c2ccco2)c1` gave D1 allo mod -0.508, S1P3 ag -0.8, M1 antag -0.165, S1P1 ag-PAM -27.3 and M1 agonist 0.93.
For Cc1ccc(-c2nc3cc(C)ccc3o2)cc1 the results were D1 allo mod -2.67, S1P3 ag -0.2, M1 antag 0.0311, S1P1 ag-PAM -48.1 and M1 agonist -0.251.
Screening Cn1c(=O)c2c(nc(Br)n2CCc2ccccc2)n(C)c1=O returned D1 allo mod -3.79*, S1P3 ag -0.5, M1 antag -0.75, S1P1 ag-PAM -10.0 and M1 agonist -0.137.
Cc1ccccc1Cn1c(=O)c2c(nc3n2CCN3Cc2ccco2)n(C)c1=O was read as D1 allo mod 0.0584, S1P3 ag -0.7, M1 antag 0.0343, S1P1 ag-PAM -5.9 and M1 agonist 0.0111.
`O=C(NCCc1csc(-c2ccccc2)n1)c1cccs1` gave D1 allo mod -5.05*, S1P3 ag -0.9, M1 antag -0.238, S1P1 ag-PAM 12.4 and M1 agonist 0.00225.
COc1ccccc1N1CCN(c2ccc(-c3ccccc3)nn2)CC1 was read as D1 allo mod -5.39*, M1 antag -0.621 and M1 agonist -0.551.
Screening COc1ccccc1CNC(=O)CN(c1ccc(C)cc1)S(=O)(=O)c1c(C)n[nH]c1C returned D1 allo mod 0.115, S1P3 ag -0.2, M1 antag 0.779, S1P1 ag-PAM 10.9 and M1 agonist 0.81.
Screening O=c1c2ccccc2nnn1CSc1nnc2sc3ccccc3n12 returned D1 allo mod -7.75*, S1P3 ag 1.1, M1 antag -0.986, S1P1 ag-PAM -9.3 and M1 agonist 0.572.
Screening O=C(Nc1cnc2ccccc2c1)c1ccncc1 returned S1P3 ag 1.2, M1 antag 0.322, S1P1 ag-PAM -20.5 and M1 agonist -0.235.
Screening O=C(Nc1nc2c(s1)CCCC2)C1COc2ccccc2O1 (stereo not given) returned D1 allo mod -6.87*, S1P3 ag -0.6, M1 antag 1.01, S1P1 ag-PAM -10.2 and M1 agonist 0.528.
NC(=O)CSc1nnc(-c2cccnc2)n1CCc1ccccc1 was read as D1 allo mod 0.2, S1P3 ag -0.6, M1 antag 0.0252, S1P1 ag-PAM -15.8 and M1 agonist 0.072.
Screening COc1cccc(OC)c1C(=O)Nc1cc(Cl)ccc1N1CCOCC1 returned D1 allo mod -0.0172, S1P3 ag -0.6, M1 antag 0.0473, S1P1 ag-PAM 11.9 and M1 agonist 0.0787.
O=C1c2ccccc2N(Cc2ccc(Cl)cc2)C2=NCCN12 was read as D1 allo mod 10.8*, S1P3 ag 0.8, M1 antag 0.717, S1P1 ag-PAM -34.9 and M1 agonist -0.0325.
CCC1Cc2c(nc3c4c(nc(N5CCOCC5)c(C#N)c24)NC(C)=N3)O1 (stereo not given) was read as D1 allo mod 4.19*, S1P3 ag 2.0, M1 antag -0.124, S1P1 ag-PAM -61.1 and M1 agonist 1.01.
Screening CC(C)(C)n1nc2c(c1NC(=O)c1cccc(C(F)(F)F)c1)CS(=O)C2 (stereo not given) returned D1 allo mod -0.35, S1P3 ag 0.0, M1 antag -0.572, S1P1 ag-PAM 9.0 and M1 agonist -0.445.
Screening COc1ccccc1Cn1c(-c2ccco2)nc2nc3ccccc3nc21 returned D1 allo mod 11.8*, S1P3 ag -0.7, M1 antag 0.0111, S1P1 ag-PAM -14.6 and M1 agonist 0.00887.
For Cc1cc(C)c(S(=O)(=O)N(C)CC(N)=O)c(C)c1 the results were D1 allo mod 0.0211, S1P3 ag -0.3, M1 antag -0.0143 and M1 agonist 0.732.
`Cc1cc(C)c(Cn2c(=O)n(CCCC(=O)NCc3ccco3)c(=O)c3ccccc32)c(C)c1` gave D1 allo mod 0.337, S1P3 ag -0.2, M1 antag 0.0395, S1P1 ag-PAM -13.5 and M1 agonist -0.798.
